pKi: −log10 of the molar value.
Legend:
[1] = biological target: 5-hydroxytryptamine receptor 2A (Homo sapiens, UniProt P28223); assay: Binding affinity against the cloned human 5-hydroxytryptamine 2A receptor using [125I]DOI as the radioligand
Summary of the method: (§1)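 AV12 hamster fibroblast membranes stably expressing the human receptor, with 0.07-0.15 nM [125I]DOI. Buffer is 10 µM pargyline, 9.75 mM MgCl2, 0.5 mM EDTA, 0.1% ascorbate and 50 mM Tris pH 7.4. Incubation 30 min at 37 °C with about 40 µg (5-HT2A) or 30 µg (5-HT2C) protein, then gamma counting. Nonspecific binding set with 1 µM ketanserin (2A) or 10 µM mianserin (2C).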

[2] = biological target: 5-hydroxytryptamine receptor 2B (Homo sapiens, UniProt P41595); assay: Binding affinity against the cloned human 5-hydroxytryptamine 2B receptor using [3H]5-HT as the radioligand
Summary of the method: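 Membranes come from AV12 hamster fibroblasts stably expressing the human receptor. About 2 nM [3H]-5-HT is used with drug dilutions spanning 6 log units, in 3 mM CaCl2, 10 µM pargyline, 50 mM Tris and 0.1% ascorbic acid, pH 7.4. Triplicate tubes with 100-150 µg protein, 15 min at 37 °C, PEI-soaked GF/B filtration. Nonspecific binding set with 10 µM 5-HT or 10 µM 1-naphthylpiperazine.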

[3] = biological target: T1, 5-hydroxytryptamine receptor 1A (Rattus norvegicus, UniProt P19327); assay: Binding affinity against the 5-hydroxytryptamine 1A receptor labelled with [3H]8-OH-DPAT in rat hippocampal homogenates; assay type: tissue-based, Hippocampus
T1 sequence (P19327 whole entry): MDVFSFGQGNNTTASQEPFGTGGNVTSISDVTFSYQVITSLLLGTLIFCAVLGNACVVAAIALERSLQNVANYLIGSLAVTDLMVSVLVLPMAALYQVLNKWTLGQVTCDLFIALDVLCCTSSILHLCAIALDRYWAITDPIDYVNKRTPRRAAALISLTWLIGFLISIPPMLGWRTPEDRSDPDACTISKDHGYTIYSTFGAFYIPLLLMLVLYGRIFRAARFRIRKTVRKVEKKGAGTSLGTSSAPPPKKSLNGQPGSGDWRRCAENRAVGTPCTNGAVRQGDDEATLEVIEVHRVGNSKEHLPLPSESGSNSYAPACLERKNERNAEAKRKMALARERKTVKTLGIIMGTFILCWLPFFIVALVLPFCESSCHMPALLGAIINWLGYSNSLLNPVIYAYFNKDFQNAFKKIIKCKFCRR
Summary of the method: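 Buffer is 50 mM Tris HCl pH 7.4 with 0.5 mM Na2EDTA, 0.1% Na ascorbate and pargyline. Triplicate tubes with 200-400 µg protein, 15 min at 37 °C, GF/C filtration. Nonspecific binding set with 10 µM 5-HT.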

[4] = biological target: T2, 5-hydroxytryptamine receptor 2C (Homo sapiens, UniProt P28335); assay: Binding affinity against the cloned human 5-hydroxytryptamine 2C receptor using [125I]DOI as the radioligand; summary of the method: as §1
T2 sequence (P28335 whole entry): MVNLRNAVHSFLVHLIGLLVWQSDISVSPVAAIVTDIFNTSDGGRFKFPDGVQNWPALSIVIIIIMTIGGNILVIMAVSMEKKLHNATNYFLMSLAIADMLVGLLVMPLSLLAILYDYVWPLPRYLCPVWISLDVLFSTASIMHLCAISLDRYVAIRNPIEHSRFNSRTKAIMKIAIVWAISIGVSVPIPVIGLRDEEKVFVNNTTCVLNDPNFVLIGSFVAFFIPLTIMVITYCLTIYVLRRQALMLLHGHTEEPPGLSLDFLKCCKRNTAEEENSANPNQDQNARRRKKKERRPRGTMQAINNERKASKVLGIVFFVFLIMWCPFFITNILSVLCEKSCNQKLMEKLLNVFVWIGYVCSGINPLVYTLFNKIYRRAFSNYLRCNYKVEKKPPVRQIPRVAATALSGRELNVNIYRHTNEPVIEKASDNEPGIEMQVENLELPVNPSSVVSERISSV

Sequence of 5-hydroxytryptamine receptor 2B (P41595 whole entry): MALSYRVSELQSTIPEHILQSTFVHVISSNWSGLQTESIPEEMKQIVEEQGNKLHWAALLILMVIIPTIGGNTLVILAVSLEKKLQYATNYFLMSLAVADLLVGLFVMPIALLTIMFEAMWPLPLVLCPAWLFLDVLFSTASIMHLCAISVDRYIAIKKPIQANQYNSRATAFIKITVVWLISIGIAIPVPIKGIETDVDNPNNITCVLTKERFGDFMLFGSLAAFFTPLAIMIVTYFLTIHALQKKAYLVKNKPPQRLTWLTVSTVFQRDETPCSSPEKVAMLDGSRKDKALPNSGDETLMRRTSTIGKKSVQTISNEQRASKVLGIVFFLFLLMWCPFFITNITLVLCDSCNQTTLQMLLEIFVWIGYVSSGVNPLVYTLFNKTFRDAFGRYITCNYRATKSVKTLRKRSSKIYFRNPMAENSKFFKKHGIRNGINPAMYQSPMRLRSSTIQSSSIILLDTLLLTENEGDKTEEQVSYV
Sequence of 5-hydroxytryptamine receptor 2A (P28223 whole entry): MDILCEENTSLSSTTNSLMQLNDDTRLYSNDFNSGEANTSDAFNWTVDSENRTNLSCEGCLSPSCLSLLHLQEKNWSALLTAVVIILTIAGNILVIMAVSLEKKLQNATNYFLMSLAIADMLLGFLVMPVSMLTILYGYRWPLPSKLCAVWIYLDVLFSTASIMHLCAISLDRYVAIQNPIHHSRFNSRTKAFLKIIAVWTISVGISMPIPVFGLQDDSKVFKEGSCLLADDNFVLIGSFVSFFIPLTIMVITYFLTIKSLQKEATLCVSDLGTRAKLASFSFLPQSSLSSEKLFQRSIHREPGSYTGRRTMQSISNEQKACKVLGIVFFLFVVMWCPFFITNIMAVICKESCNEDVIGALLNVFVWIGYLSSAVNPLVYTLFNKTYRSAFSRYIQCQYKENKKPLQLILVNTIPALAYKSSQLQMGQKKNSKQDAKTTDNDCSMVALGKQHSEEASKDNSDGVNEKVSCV

Row | Structure (SMILES) | pKi [1] | pKi [2] | pKi [3] | pKi [4]
1 | COc1ccc2[nH]cc(C3CC3N)c2c1 (stereo not drawn) | 7.51 | 7.42 | 7.40 | 7.75
2 | NC1CC1c1c[nH]c2ccc(F)cc12 (stereo not drawn) | 7.99 | 8.24 | 6.59 | 8.72
3 | COc1cccc2[nH]cc(C3CC3N)c12 (stereo not drawn) | 7.34 | 7.19 |  | 7.93
4 | CC(CN)c1c[nH]c2ccccc12 (stereo not drawn) | 7.39 | 7.06 |  | 8.03
5 | COc1ccc2[nH]cc(C(C)CN)c2c1 (stereo not drawn) | 8.66 | 8.08 |  | 9.00
6 | N[C@H]1C[C@@H]1c1c[nH]c2ccccc12 | 6.88 | 7.03 | 6.09 | 7.67
7 | N[C@@H]1C[C@H]1c1c[nH]c2ccccc12 | 7.01 | 7.23 | 6.59 | 7.36
8 | NC1CC1c1c[nH]c2ccccc12 (racemic) | 6.79 | 7.23 |  | 7.52

— ChEMBL document CHEMBL1131336, “Synthesis and serotonin receptor affinities of a series of trans-2-(indol-3-yl)cyclopropylamine derivatives” (J Med Chem, 1998)
